In ChEMBL document CHEMBL3758101, “Synthesis and biological evaluation of fluorinated 1,5-diarylpyrrole-3-alkoxyethyl ether derivatives as selective COX-2 inhibitors endowed with anti-inflammatory activity” (Eur J Med Chem, 2016):

Experiments:
[1] = tested on: Mus musculus; assay: Antinociceptive activity in CD1 albino mouse model of acetic acid-induced visceral pain assessed as number of writhes at 3 mg/kg, po pretreated for 30 mins before acetic acid challenge measured after 5 mins (reference value: 30.5 +/- 1.7); type: functional
[2] = target: T1, Prostaglandin G/H synthase 2 (Mus musculus, UniProt Q05769); assay: Inhibition of COX-2 in mouse J774 cells assessed as reduction in LPS-induced PGE2 level incubated for 24 hrs by radio immunoassay; type: cell-based
T1 sequence (Q05769 whole entry): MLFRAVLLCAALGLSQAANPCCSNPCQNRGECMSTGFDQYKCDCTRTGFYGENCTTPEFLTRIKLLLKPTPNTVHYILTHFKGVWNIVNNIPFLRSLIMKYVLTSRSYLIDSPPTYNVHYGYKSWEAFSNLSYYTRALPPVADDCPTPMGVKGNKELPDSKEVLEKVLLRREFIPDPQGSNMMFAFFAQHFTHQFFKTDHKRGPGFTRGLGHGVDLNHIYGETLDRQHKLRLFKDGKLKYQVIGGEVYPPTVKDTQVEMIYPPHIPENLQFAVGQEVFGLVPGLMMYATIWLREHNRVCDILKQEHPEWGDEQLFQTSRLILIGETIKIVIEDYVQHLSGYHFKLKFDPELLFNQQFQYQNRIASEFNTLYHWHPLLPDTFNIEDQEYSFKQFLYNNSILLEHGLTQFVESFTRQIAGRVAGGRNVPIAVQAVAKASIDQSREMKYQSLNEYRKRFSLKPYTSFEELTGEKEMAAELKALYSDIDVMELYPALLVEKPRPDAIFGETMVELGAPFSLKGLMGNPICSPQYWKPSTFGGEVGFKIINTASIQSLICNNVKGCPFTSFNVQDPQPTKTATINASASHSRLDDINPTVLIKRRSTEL
Outline: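 Murine J774 macrophages were stimulated for 24 h with E. coli LPS (10 µg/mL) to induce COX-2, with or without compound (0.001–10 µM). Supernatant PGE2 was measured by RIA as % inhibition of production versus control; triplicate wells, mean of three experiments, IC50 from a sigmoidal variable-slope fit.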

[3] = tested on: Rattus norvegicus; assay: Antiinflammatory activity in Sprague-Dawley rat model of carrageenan-induced paw edema assessed as paw volume at 10 mg/kg, po administered 2 hrs post carrageenan challenge measured after 90 mins by plethysmometry (reference value: 37.2 +/- 3.4 ml); type: functional
[4] = tested on: Rattus norvegicus; assay: Antiinflammatory activity in Sprague-Dawley rat model of carrageenan-induced paw edema assessed as paw volume at 3 mg/kg, po administered 2 hrs post carrageenan challenge measured after 120 mins by plethysmometry (reference value: 34.5 +/- 4.4 ml); type: functional
[5] = tested on: Rattus norvegicus; assay: Antihyperalgesic effect in Sprague-Dawley rat model of monosodium iodoacetate-induced osteoarthritis assessed as withdrawal threshold at 20 mg/kg, ip administered 14 days post MIA challenge measured after 30 mins by paw pressure test (reference value: 37.8 +/- 3.3 g); type: functional
Outline: (§1)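 Male Sprague–Dawley rats (200–250 g). MIA (2 mg/25 µL) was injected into the left tibiotarsal joint on day 0 under 2% isoflurane; controls received 25 µL saline. On day 14 compound or vehicle was given at time 0. Paw pressure threshold (g) was read with an analgesimeter using a blunt conical probe on the dorsal paw at 30, 60, 90 and 120 min. Mean ± s.e.m., 6 rats.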

[6] = tested on: Rattus norvegicus; assay: Antiinflammatory activity in Sprague-Dawley rat model of carrageenan-induced paw edema assessed as volume of paw edema at 10 mg/kg, po administered 2 hrs post carrageenan challenge measured after 60 mins by plethysmometry (reference value: 2.73 +/- 0.07 ml); type: functional
[7] = tested on: Rattus norvegicus; assay: Antihyperalgesic activity in Sprague-Dawley rat model of carrageenan-induced inflammatory pain assessed as paw pressure threshold at 20 mg/kg, po administered 2 hrs post carrageenan challenge measured after 120 mins by paw pressure test (reference value: 34.5 +/- 4.4 g)
[8] = tested on: Rattus norvegicus; assay: Antihyperalgesic activity in Sprague-Dawley rat model of carrageenan-induced inflammatory pain assessed as paw pressure threshold at 20 mg/kg, po administered 2 hrs post carrageenan challenge measured after 60 mins by paw pressure test (reference value: 35.4 +/- 3.6 g)
[9] = tested on: Rattus norvegicus; assay: Antiinflammatory activity in Sprague-Dawley rat model of carrageenan-induced paw edema assessed as paw volume at 3 mg/kg, po administered 2 hrs post carrageenan challenge measured after 90 mins by plethysmometry (reference value: 37.2 +/- 3.4 ml); type: functional
[10] = tested on: Rattus norvegicus; assay: Antihyperalgesic effect in Sprague-Dawley rat model of monosodium iodoacetate-induced osteoarthritis assessed as withdrawal threshold at 3 mg/kg, ip administered 14 days post MIA challenge measured after 120 mins by paw pressure test (reference value: 39.2 +/- 4 g); type: functional; outline: as §1
[11] = tested on: HaCaT; assay: Cytotoxicity against human HaCaT cells at 1 to 50 uM after 24 hrs by LDH release assay; type: cell-based
Outline: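 HaCaT cells were grown in high-glucose DMEM with 10% FBS to 80% confluency. They were exposed 24 h to compound at 1–50 µM (final DMSO ≤0.1%). LDH release was expressed as a percentage of Triton X-100 lysis (100%); mean of three experiments.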

[12] = tested on: Rattus norvegicus; assay: Antihyperalgesic effect in Sprague-Dawley rat model of monosodium iodoacetate-induced osteoarthritis assessed as withdrawal threshold at 10 mg/kg, ip administered 14 days post MIA challenge measured after 30 mins by paw pressure test (reference value: 37.8 +/- 3.3 g); type: functional; outline: as §1
[13] = tested on: HaCaT; assay: Antiproliferative activity against human HaCaT cells after 24 hrs by BrdU incorporation assay; type: functional, cell-based
Outline: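 HaCaT human keratinocytes were grown in high-glucose DMEM with 10% FBS and 2 mM L-glutamine at 37 °C and 5% CO2 to 80% confluency. Cells were treated 24 h with compound at 1, 10 or 50 µM (final DMSO ≤0.1%). Proliferation was read by BrdU incorporation as % of DMSO control; three experiments.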

[14] = tested on: Rattus norvegicus; assay: Antihyperalgesic effect in Sprague-Dawley rat model of monosodium iodoacetate-induced osteoarthritis assessed as withdrawal threshold at 20 mg/kg, ip administered 14 days post MIA challenge measured after 90 mins by paw pressure test (reference value: 37.8 +/- 3.1 g); type: functional; outline: as §1
[15] = tested on: Mus musculus; assay: Antinociceptive activity in CD1 albino mouse model of acetic acid-induced visceral pain assessed as number of writhes at 3 mg/kg, po pretreated for 60 mins before acetic acid challenge measured after 5 mins (reference value: 32.5 +/- 2.4); type: functional
[16] = tested on: Mus musculus; assay: Antinociceptive activity in CD1 albino mouse model of acetic acid-induced visceral pain assessed as number of writhes at 20 mg/kg, po pretreated for 60 mins before acetic acid challenge measured after 5 mins (reference value: 32.5 +/- 2.4); type: functional
[17] = species on record: Mus musculus; assay: Selectivity ratio of IC50 for mouse COX-1 to IC50 for mouse COX-2
Outline: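 In J774 cells, the ratio was taken as COX-1 IC50 over COX-2 IC50. COX-1 activity: 15 min compound pretreatment, then 30 min with 15 µM arachidonic acid. COX-2 activity: 24 h LPS (10 µg/mL) induction with compound. PGE2 was measured by RIA in both; IC50 values came from sigmoidal fits of three experiments.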

IC50 [2]: 7 nM | Ratio IC50 [17]: > 14300
Structure (SMILES): Cc1c(CCOCCCF)cc(-c2ccc(S(C)(=O)=O)cc2)n1-c1ccc(F)cc1
Activity [1]: 21.8 | Activity [3]: 47.2 g | Activity [4]: 36.2 g | Activity [5]: 51.3 g | Activity [6]: 2.15 mL | Activity [7]: 35.5 g | Activity [8]: 56.3 g | Activity [9]: 44.8 g | Activity [10]: 39 g | Activity [11]: Non-toxic | Activity [12]: 50.3 g | Activity [13]: Dose-dependent effect | Activity [14]: 43.8 g | Activity [15]: 24.6 | Activity [16]: 16.9
